Laboratory results reported in ChEMBL document CHEMBL5331136, “Design, Synthesis, and Biological Evaluation of Novel Spiro Imidazobenzodiazepines to Identify Improved Inhaled Bronchodilators” (J Med Chem, 2023).
≈ marks a conversion by molar mass, not a printed value. Calls of active or inactive are those of the source. No cut-off for these calls is given here.

Assays:
[1] = molecular target: GABA-A receptor; anion channel; assay: Displacement of [3H]flunitrazepam from GABAA receptor in rat brain extract; format: tissue-based
[2] = Aqueous solubility of the compound at […] under shaking condition for 24 hrs by UV absorbance based analysis; format: physicochemical; details: for solubility at 24 h: aqueous; for solubility: buffer, 24 h
HEK293 = assay: Cytotoxicity against HEK293 cells assessed as lethal dose measured after 18 hrs by CellTiter-Glo assay; format: functional; details: Homo sapiens, read-out: LD50 (the source's name)
How it was run: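 HEK293T cells grown in DMEM/high glucose with NEAA, HEPES, pen/strep, 10% heat-inactivated FBS. Plated 15,000 cells/well, then 4 h at 37 °C, 5% CO2. Compound added as 1:3 serial dilutions, top final concentration 300 µM. After 18 h, read luminescence by CellTiter-Glo. DMSO negative control, aminoketone positive control. Three independent experiments in quadruplicate, variable-slope nonlinear regression.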

[3] = molecular target: GABA-A receptor; anion channel (Rattus norvegicus) (UniProt O09028+P15431+P18506+P18508+P19969+P20236+P23574+P23576+P28471+P28473+P30191+P62813+P63079+P63138+Q91ZM7+Q9ES14); assay: Displacement of [3H]flunitrazepam from GABAA receptor in rat brain extract at 10 uM relative to control; format: tissue-based
[4] = Metabolic stability in mouse liver S9 fraction assessed as parent compound remaining at 10 uM measured after 120 mins in presence of NADPH by LC-MS/MS analysis; format: ADME, subcellular; details: read-out: Stability
[5] = Metabolic stability in mouse liver S9 fraction assessed as parent compound remaining at 10 uM measured after 120 mins in presence of UDP-glucuronic acid by LC-MS/MS analysis; format: ADME, subcellular; details: read-out: Stability
How it was run: (§1)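 Liver S9 (human or mouse), protein 0.5 mg/mL, compound 10 µM (from 1 mM DMSO stock), phosphate buffer pH 7.4, […], alamethicin 0.0225 mg/mL final. Preincubated 5 min at 37 °C, then S9 added. Aliquots at 0 and 120 min quenched in cold methanol with 5 µM 4,5-diphenylimidazole internal standard. Parent remaining from LC-MS/MS peak-area ratio. Two independent assays in triplicate (n = 6).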

[6] = Inhibition of sensorimotor coordination in Swiss Webster mouse at 40 mg/kg, po measured after 10 to 30 mins by rotarod analysis; format: toxicity, organism-based; details: in vivo, time 10-30 min
How it was run: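 Female Swiss Webster mice, 10 weeks old, trained on rotarod at 15 rpm for 3 min. Single oral gavage, 100 µL, in 2.5% PEG400/97.5% 2% HPMC. Tested 3 min at 10, 30 and 60 min after dosing; fall time recorded at second fall. n = 12, two-way repeated-measures ANOVA with Bonferroni posttest.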

[7] = Metabolic stability in human liver S9 fraction assessed as parent compound remaining at 10 uM measured after 120 mins in presence of NADPH by LC-MS/MS analysis; format: ADME, subcellular; details: for remaining at 2 h, 10 µM: liver S9 fraction, read-out: Stability
[8] = Metabolic stability in human liver S9 fraction assessed as parent compound remaining at 10 uM measured after 120 mins in presence of UDP-glucuronic acid by LC-MS/MS analysis; format: ADME, subcellular; details: read-out: Stability; how it was run: as §1
Trachea = assay: Induction of smooth muscle relaxation in Hartley guinea pig trachea ring assessed as reduction in substance P induced smooth muscle constriction at 25 uM measured after 30 mins; format: functional, tissue-based; details: Cavia porcellus
Mus musculus = assay: Induction of bronchodilation in A/J mouse assessed as reduction in sRaw values at 7.2 mg/kg administered as nebulized compound; format: functional, organism-based
How it was run: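 Female A/J mice, no allergen sensitization, trained 5 days in a double-chamber plethysmograph while conscious. Compound nebulized in PBS at 7.2 mg/kg, then five nebulized methacholine challenges (in water). Each nebulization under 1 min, 3 min recording, 1 min pause. sRaw calculated per interval. n = 12, two-way repeated-measures ANOVA against vehicle.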

SMILES | IC50 [1] | solubility at 24 h [2] | CC50 (HEK293) | Activity [3] | solubility [2] | remaining at 2 h, 10 µM [4] | remaining at 2 h, 10 µM [5] | Activity [6] | remaining at 2 h, 10 µM [7] | remaining at 2 h, 10 µM [8] | Activity (Trachea) | Activity (Mus musculus) | Stability ([7]; s9, 2 h, 10 µM)
CCOC(=O)c1ncn2c1C(CC)N=C(c1ccccc1F)c1cc(Br)ccc1-2 (racemic) | 175 µM | 417 µM (≈ 190 µg/mL) | > 300 µM | 61% |  |  |  |  |  |  |  |  | 
CCOC(=O)c1ncn2c1C1(CCC1)N=C(c1ccccc1F)c1cc(Br)ccc1-2 |  |  | > 120 µM | 83% | 186 µM (≈ 87.1 µg/mL) |  |  |  |  |  |  |  | 
O=C1Nc2ccc(Br)cc2C(c2ccccc2F)=NC12CCC2 |  |  | > 150 µM | 71% | 109 µM (≈ 40.7 µg/mL) |  |  |  |  |  |  |  | 
CCOC(=O)c1ncn2c1C1(CC1)N=C(c1ccccc1F)c1cc(Cl)ccc1-2 |  |  | > 150 µM | 34% | 54 µM (≈ 22.1 µg/mL) |  |  |  |  |  |  |  | 
CCOC(=O)c1ncn2c1C1(CCCCC1)N=C(c1ccccc1F)c1cc(Br)ccc1-2 |  |  | 96 µM | 74% | 141 µM (≈ 70 µg/mL) |  |  |  |  |  |  |  | 
O=C(O)c1ncn2c1C1(CC1)N=C(c1ccccc1F)c1cc(Cl)ccc1-2 |  |  | > 300 µM | 18% | 36200 µM (≈ 13800 µg/mL) | 101% | 98% | Non-Toxic | 103% | 103% |  |  | 
CCOC(=O)c1ncn2c1C1(CC1)N=C(c1ccccc1F)c1cc(Br)ccc1-2 |  |  | > 120 µM | 94% | 141 µM (≈ 64.1 µg/mL) |  |  |  |  |  |  |  | 
O=C(O)c1ncn2c1C1(CCCCC1)N=C(c1ccccc1F)c1cc(Br)ccc1-2 |  |  | > 300 µM | 24% | 46900 µM (≈ 22000 µg/mL) | 111% | 78% | Non-Toxic | 107% | 106% | Active | inactive | 
CC1(C)N=C(c2ccccc2F)c2cc(Br)ccc2-n2cnc(C(=O)O)c21 |  |  | > 300 µM | 74% | 4400 µM (≈ 1880 µg/mL) | 106% | 107% | Non-Toxic | 106% | 111% |  | inactive | 
C#Cc1ccc2c(c1)C(c1ccccc1F)=NC1(CC1)C1C(C(=O)OCC)N=CN21 (stereo not given) |  |  | > 150 µM | 56% | 53 µM (≈ 21.3 µg/mL) |  |  |  |  |  |  |  | 
O=C1Nc2ccc(Cl)cc2C(c2ccccc2F)=NC12CC2 |  |  | > 150 µM | 90% | 39 µM (≈ 12.3 µg/mL) |  |  |  |  |  |  |  | 
C#Cc1ccc2c(c1)C(c1ccccc1F)=NC1(CC1)c1c(C(=O)O)ncn1-2 |  |  | > 300 µM | 55% | 40300 µM (≈ 15000 µg/mL) | 108% | 113% | Non-Toxic | 106% | 93% | Active | Active | 
O=C1Nc2ccc(Br)cc2C(c2ccccc2F)=NC12CC2 |  |  | > 150 µM | 97% | 321 µM (≈ 115 µg/mL) |  |  |  |  |  |  |  | 
CCOC(=O)c1ncn2c1C(C)(C)N=C(c1ccccc1F)c1cc(Br)ccc1-2 |  |  | > 150 µM | 78% | 103 µM (≈ 47 µg/mL) |  |  |  |  |  |  |  | 
O=C(O)c1ncn2c1C1(CC1)N=C(c1ccccc1F)c1cc(Br)ccc1-2 | 9 µM |  | > 300 µM | 97% | 8200 µM (≈ 3500 µg/mL) | 120% | 90% | Non-Toxic | 104% | 69% | Active | Active | 
CC1(C)N=C(c2ccccc2F)c2cc(Br)ccc2NC1=O |  |  | > 150 µM | 70% | 319 µM (≈ 115 µg/mL) |  |  |  |  |  |  |  | 
O=C(O)c1ncn2c1C1(CCCC1)N=C(c1ccccc1F)c1cc(Br)ccc1-2 |  |  | > 300 µM | 2% | 46700 µM (≈ 21200 µg/mL) | 117% | 92% | Non-Toxic | 114% | 96% |  | inactive | 
O=C1Nc2ccc(Br)cc2C(c2ccccc2F)=NC12CCCC2 |  |  | > 120 µM | 13% | 98 µM (≈ 38 µg/mL) |  |  |  |  |  |  |  | 
O=C1Nc2ccc(Br)cc2C(c2ccccc2F)=NC12CCCCC2 |  |  | 87 µM | 33% | 94 µM (≈ 37.7 µg/mL) |  |  |  |  |  |  |  | 
CCC1N=C(c2ccccc2F)c2cc(Br)ccc2NC1=O (racemic) | 134 µM | 397 µM (≈ 143 µg/mL) | > 150 µM | 95% |  |  |  |  |  |  |  |  | 
CCOC(=O)c1ncn2c1C1(CC1)N=C(c1ccccc1F)c1cc(C3CC3)ccc1-2 |  |  | > 120 µM | 22% | 96 µM (≈ 39.9 µg/mL) |  |  |  |  |  |  |  | 
O=C(O)c1ncn2c1C1(CC1)N=C(c1ccccc1F)c1cc(C3CC3)ccc1-2 |  |  | > 300 µM | 58% | 12800 µM (≈ 4960 µg/mL) | 102% | 95% | Non-Toxic | 107% | 96% |  |  | 
O=C(O)c1ncn2c1C1(CCC1)N=C(c1ccccc1F)c1cc(Br)ccc1-2 | 1830 µM |  | > 300 µM | 59% | 58700 µM (≈ 25800 µg/mL) | 90% | 91% | Non-Toxic |  | 113% |  | inactive | 122%
CCC1N=C(c2ccccc2F)c2cc(Br)ccc2-n2cnc(C(=O)O)c21 (racemic) | 145 µM | 77600 µM (≈ 33200 µg/mL) | > 300 µM | 102% |  | 108% | 114% | Non-Toxic | 119% | 111% |  | Active | 
O=C(O)c1ncn2c1C1(CC1)N=C(c1ccccc1F)c1ccccc1-2 |  |  | > 300 µM | 74% | 15100 µM (≈ 5240 µg/mL) | 108% | 99% | Non-Toxic | 106% | 96% | Active | Active | 
CCOC(=O)c1ncn2c1C1(CCCC1)N=C(c1ccccc1F)c1cc(Br)ccc1-2 |  |  | 106 µM | 19% | 144 µM (≈ 69.5 µg/mL) |  |  |  |  |  |  |  | 
